# Shown are actives, neighbours in structure and some others; about 0.57% of the full set was active somewhere.
# JMJD2C inh: inhibitors of human GASC-1 (JMJD2C) demethylase; Q9H3R0; GST-JMJD2C(1-420) H3K9me3 demethylation, DELFIA europium; inhibition, % at 2.35 µM; actives 0.069% (n = 330,000); AID 2099;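 active means more than half of a compound's replicate wells show inhibition beyond 50%, single wells judged on their own value; inconclusive means some, but no more than half, of replicates pass 50% inhibition; inactive means no replicate passes 50% inhibition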;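 further: signal counts dimethyl H3K9 product captured on neutravidin plate; 0% = median of DMSO wells and 100% = 0.3 times that DMSO median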
# Target sequence (Q9H3R0 1-420 limits assumed): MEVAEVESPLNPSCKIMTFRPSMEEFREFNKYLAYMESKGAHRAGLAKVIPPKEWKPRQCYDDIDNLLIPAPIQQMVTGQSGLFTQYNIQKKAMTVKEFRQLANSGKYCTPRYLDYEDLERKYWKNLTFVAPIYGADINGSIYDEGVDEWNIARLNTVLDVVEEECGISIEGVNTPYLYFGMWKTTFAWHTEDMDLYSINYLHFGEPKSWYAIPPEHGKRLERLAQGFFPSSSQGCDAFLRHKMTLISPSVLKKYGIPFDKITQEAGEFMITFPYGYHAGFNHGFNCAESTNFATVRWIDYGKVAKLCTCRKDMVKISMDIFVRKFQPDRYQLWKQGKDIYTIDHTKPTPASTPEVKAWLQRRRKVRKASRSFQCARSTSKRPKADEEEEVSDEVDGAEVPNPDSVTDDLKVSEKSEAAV
# Arrestin-AP2 inh: human beta-arrestin and AP2 interaction inhibition; FITC-arrestin peptide / GST-AP2 beads, flow cytometry; AP2 beta2 appendage carries R879A mutation; inhibition, % at 10 µM; actives 0.31% (n = 340,000); AID 504490;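 active means inhibition above a set limit, near 3 SD of compounds lacking own fluorescence, cut at about 54% in these data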;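 further: plate controls were DMSO wells for no effect and 5 µM unlabelled arrestin peptide for full effect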
#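 System: GST-AP2 R879A glutathione beads. Medium: PBS with 0.05% Tween 20 and 0.1% BSA. Also added: FITC-arrestin peptide, 50 nM. Incubation: 12 min plus 1 h, RT. Measured by: high-throughput flow cytometry of beads, ex 488, em 535 nm. Evaluation: percent drop in bead-associated FITC signal.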
# pCIP destab: compounds decreasing mouse p/CIP protein stability | Q05BA5 | F442A p/CIP-EGFP cells, EGFP fluorescence, 16 h | decrease of EGFP signal, % at 10 µM | actives 0.01% (n = 290,000) | AID 1984;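 active means EGFP signal decrease of at least 30% at 10 µM or well 3 SD below plate mean, unless failing retest; inactive means the rest, including hits failing retest or dose response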
# VLA-4 inh: inhibition in a human VLA-4 binding assay. P13612. VLA-4 expressing cells, ligand binding flow cytometry. inhibition, % (about 7 µM as worked out from the volumes in the protocol). actives 0.2% (n = 330,000); in the data active means inhibition above about 50%
# Arr-AP2 CP1: blocks beta-arrestin peptide binding to human AP2; AID 504908; actives 2% (n = 1,300); shares compounds with Arrestin-AP2 inh; inhibition, % at 10 µM; GST-AP2 beads, FITC arrestin peptide binding, flow cytometry; GST-fused beta2-adaptin appendage, R879A mutant;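 active means inhibition above a set limit, roughly 3 SD of non-fluorescent compound noise, cut at about 38% in these data; inactive means inhibition at or below that limit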;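 further: loss of bead fluorescence from 50 nM FITC arrestin peptide bound to appendage; 0% = negative control wells and 100% = excess unlabelled arrestin peptide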
# GST-FITC bead: GST-GSH bead binding interference, counter-screen; inhibition, % at 10 µM; AID 588338; shares compounds with Arrestin-AP2 inh; actives 2% (n = 1,300); GST-fluorescein binding to GSH beads, fluorescence;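 active means inhibition above 50%, about 3 SD of the inhibition seen with non-fluorescent compounds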;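 further: fluorescein maleimide labelled GST captured on 4 micron glutathione beads; higher means more loss of bead fluorescence from quenching or blocked binding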
# Numbers without * were called inactive; i = inactive; ? = inconclusive; / = not tested or not shown.
SMILES,JMJD2C inh,Arrestin-AP2 inh,pCIP destab,VLA-4 inh,Arr-AP2 CP1,GST-FITC bead
Nc1ccc(N(c2ccccc2)c2ccc(N)cc2)cc1,-1,59*,-6,-4,10,16
O=C(CN1c2ccccc2S(=O)(=O)c2ccccc21)NCc1ccccc1,20,64*,-21,9,-6,-4
Cc1nc2c(C)cccn2c(=O)c1NC(=O)c1cccs1,-5,66*,/,-19,6,5
Cc1cccc(C(C)C)c1NC(=O)COC(=O)c1cc2ccccc2oc1=O,1,28,/,4,/,/
CCCn1c(NC(=S)Nc2ccccc2)nc2ccccc21,-11,63*,-16,-3,-14,4
COCCNC(=O)Cn1nc(-c2ccc(Cl)cc2)c2ccccc2c1=O,/,64*,-8,i,-4,3
O=C(c1ccc(S(=O)(=O)NCc2ccco2)cc1)N1CCN(c2ccc(F)cc2)CC1,-3,59*,/,19,5,-10
CC(=O)Nc1ccc2c(c1)ncn2-c1ccccc1,2,7,-8,-1,/,/
Cc1ccccc1CCNC(=O)c1cc(C2CC2)nc2c1cnn2C(C)C,/,6,/,9,/,/
Cc1cccc2c1c1ccc3c(c1n2C)C(=O)C=CC3=O,/,67*,0,/,49*,0
O=C(/C=C/c1ccc(S(=O)(=O)NCc2ccco2)cc1)N1CCN(c2ccccc2)CC1,4,-12,18,8,/,/
CC(C)N(C(=O)[C@H]1C[C@H](CC(=O)NCc2ccco2)C(=O)N2CCc3c([nH]c4cc(-c5ccco5)ccc34)[C@]12C)C(C)C,/,60*,/,/,-9,-1
COc1ccc(/C=N\N=C2/SC(CC(=O)O)C(=O)N2c2ccc(O)cc2)cc1 (stereo not drawn),-6,56*,0,-7,-4,-11
O=C(CSc1nc2ccccc2c(=O)n1-c1ccccc1)NCc1ccco1,-2,-5,-5,34,/,/
COc1ccc2occ(NC(C)=O)c2c1,1,4,0,2,/,/
CC(OC(=O)c1nn(C(C)C)c(=O)c2ccccc12)C(=O)Nc1ncc(Cl)cc1Cl (stereo not drawn),5,61*,3,8,-9,1
Clc1cccc(-c2cc3nc4c(c(NCc5ccco5)n3n2)CCCC4)c1,8,-7,-1,17,/,/
Cn1c(=O)n(C)c2cc(N3CCCCC3)c(NC(=O)c3cccc(Cl)c3)cc21,-10,7,-7,-8,-6,-4
CCOCC(=O)Nc1ccc2c(c1)N(S(=O)(=O)c1cccs1)CCC2,-31,56*,/,3,-2,-9
O=C(NCc1nnc(SCC(=O)N2CCCC2)o1)c1ccco1,57,-4,-3,8,/,/
COc1ccc(-n2c(=O)c3ccccc3n(CC(=O)Nc3ccccc3OC)c2=O)cc1,17,1,2,6,/,/
COCCn1cnc2c1c(=O)n(CC(=O)O)c(=O)n2Cc1ccccc1,-6,-7,-8,14,/,/
COc1ccc(NC(=O)N(CCCN(C)C)Cc2cc3cc(OC)ccc3[nH]c2=O)cc1,10,1,-15,4,/,/
Cc1ccccc1C(=O)Nc1nnc(-c2cccnc2)o1,-24,60*,0,-4,2,-3
O=C(Nc1cccc(Cl)c1)c1ccc(F)c(S(=O)(=O)N2CCN(c3ccccn3)CC2)c1,-4,2,-3,-6,/,/
SMILES,JMJD2C inh,Arrestin-AP2 inh,pCIP destab,VLA-4 inh,Arr-AP2 CP1,GST-FITC bead
COc1cc(/C=N/Nc2ccc([N+](=O)[O-])cc2S(=O)(=O)N2CCOCC2)cc(OC)c1OC,-1,-9,-9,1,/,/
C[C@@H](C(=O)Nc1ccc2c(c1)OCCO2)n1c(=O)[nH]c2ccccc2c1=O,-9,-9,-3,21,6,-1
Cn1c(SCC(=O)N2CCCc3ccccc32)nnc1-c1cccs1,-2,0,-2,-6,/,/
O=C1CCCC/C1=N\Nc1ccc(C2CCCCC2)cc1,6,/,6,3,/,/
O=C1NC(=S)N/C1=C/C=C/c1ccccc1,1,106*,10,-3,-9,2
CCOc1cc(/C=C(\C#N)C(=O)Nc2cccc(C(=O)O)c2)cc(Br)c1OC(=O)c1ccc(OC)cc1,4,0,-12,0,/,/
CN(C)S(=O)(=O)c1ccc(N2CCCC2)c(C(=O)NNC(=O)c2ccccc2)c1,0,64*,/,16,0,4
O=P(OC1CCCCC1)(OC1CCCCC1)C(O)c1c(Cl)cccc1Cl (stereo not drawn),-20,33,-10,6,/,/
Cc1ccc(S(=O)(=O)NCc2ccccc2)cc1,1,56*,0,2,-4,-5
COc1cccc(C(=O)Nc2cc3c(cc2N2CCOCC2)n(C)c(=O)n3C)c1,25,8,-9,-3,6,-5
CCOc1ccc(OCCCC(=O)N2CCN(S(=O)(=O)c3ccccc3C#N)CC2)cc1,-9,57*,/,-13,-14,0
CCc1ccc(NC(=O)Nc2cnccn2)cc1,-43,-2,3,-14,6,0
Cc1ccc(N2CN=C(c3ccccc3)NC2=S)cc1,5,-4,3,10,/,/
CC(=O)OCC(=O)Nc1ccc(N=Nc2ccccc2)cc1,0,8,2,2,/,/
CCOc1cc(C(=O)Nc2cc3c(cc2N2CCOCC2)n(C)c(=O)n3C)cc(OCC)c1OCC,-15,-7,-7,-8,-4,-7
Cc1ccc(CNC(=O)C(=O)NCCC2CCCCN2S(=O)(=O)c2cccs2)cc1 (stereo not drawn),2,-1,/,39,/,/
Cn1nnnc1NCc1ccc(Cl)cc1,24,57*,-1,6,-1,-10
CCOC(=O)c1cccc(N2C(=O)Nc3ccccc3N2O)c1,19,2,-4,3,/,/
CC(=O)c1ccc(N2CCN(C(=O)c3ccc(S(=O)(=O)NCc4ccco4)cc3)CC2)cc1,-5,-9,/,-7,3,-5
Cc1sc2ncnc(NCc3cccs3)c2c1C,3,-4,-20,4,/,/
CCN1C(c2ccccc2)=C(c2ccccc2)S/C1=C\C=C1/SC(=S)N(C)C1=O,45,75*,/,i,18,43
Cc1ccc(S(=O)(=O)N2CCC(C(=O)N3CCC[C@H]3C(=O)NCC(C)C)CC2)cc1,-9,34,-1,8,/,/
CCc1cccc(NS(=O)(=O)c2cccc3cccnc23)c1,-10,-9,3,-4,/,/
Cn1c(=O)n(C)c2cc(NC(=O)c3ccc(F)cc3)c(Br)cc21,1,1,-2,17,/,/
